Measurements: ChEMBL document CHEMBL2169847, “New tricks for an old natural product: discovery of highly potent evodiamine derivatives as novel antitumor agents by systemic structure-activity relationship analysis and biological evaluations” (J Med Chem, 2012)

Columns and labels:
Format in all cases: functional
MDA-MB-435 = assay: Cytotoxicity against human MDA-MB-435 cells incubated for 72 hrs by MTT assay; details: MDA-MB-435, 72 h
Method in brief: (§1)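 MTT assay. Cells seeded at 5 × 10³/well and grown 24 h at 37 °C, 5% CO₂. Compounds added at several concentrations in triplicate wells, with 0.1% DMSO control, for 72 h. MTT then added for 4 h, formazan dissolved in DMSO, and absorbance read at 570 nm. GI₅₀ by Logit method; three experiments.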

A549 = assay: Cytotoxicity against human A549 cells incubated for 72 hrs by MTT assay; details: A549, 72 h; method in brief: as §1
HCT-116 = assay: Cytotoxicity against human HCT116 cells incubated for 72 hrs by MTT assay; details: HCT-116, 72 h; method in brief: as §1

SMILES | GI50 (MDA-MB-435) [µM] | GI50 (A549) [µM] | GI50 (HCT-116) [µM]
CN1c2cccc(F)c2C(=O)N2CCc3c([nH]c4ccccc34)C21 (stereo unspecified) | 42.6 | 200 | > 200
CN1c2ccccc2C(=O)N2CCc3c([nH]c4ccc(F)cc34)C21 (stereo unspecified) | 27.4 | 6.85 | 8.56
C#CCN(CC#C)c1ccc2c(c1)C(=O)N1CCc3c([nH]c4ccccc34)C1N2C (stereo unspecified) | 2.03 | > 200 | 0.21
O=C1c2ccccc2OC2c3c(c4ccccc4n3C(=O)c3ccc(Cl)cc3)CCN12 (stereo unspecified) | > 200 | > 200 | > 200
COc1cc2c(cc1OC)N(C)C1c3[nH]c4ccccc4c3CCN1C2=O (stereo unspecified) | 8.97 | > 200 | > 200
CN1c2ccc(N3CCC3)cc2C(=O)N2CCc3c([nH]c4ccccc34)C21 (stereo unspecified) | 0.2 | > 200 | 3.85
CN1c2ccc(Br)cc2C(=O)N2CCc3c(n(C(=O)c4ccc(Cl)cc4)c4ccccc34)C21 (stereo unspecified) | 8.72 | > 200 | 39.7
CN1c2ccc([N+](=O)[O-])cc2C(=O)N2CCc3c([nH]c4ccccc34)C21 (stereo unspecified) | > 200 | > 200 | > 200
Cc1ccc2c(c1)C(=O)N1CCc3c([nH]c4ccccc34)C1N2C (stereo unspecified) | 0.32 | 32.2 | 0.61
CN1c2cccc(Cl)c2C(=O)N2CCc3c([nH]c4ccccc34)C21 (stereo unspecified) | 1.43 | 5.65 | 4.56
C#CCOc1ccc2[nH]c3c(c2c1)CCN1C(=O)c2ccccc2N(C)C31 (stereo unspecified) | 4.39 | > 200 | 14
COc1ccc2[nH]c3c(c2c1)CCn1c-3nc2ccc(F)cc2c1=O | > 200 | > 200 | 138
CN1c2ccccc2CN2CCc3c(n(C(=O)c4ccc(Cl)cc4)c4ccccc34)C21 (stereo unspecified) | 96 | > 200 | > 200
CN1c2ccccc2C(=O)N2CCc3c([nH]c4ccc(OCC5CO5)cc34)C21 (stereo unspecified) | 0.61 | 48.9 | 2.98
COc1ccc2c(c1)N(C)C1c3[nH]c4ccccc4c3CCN1C2=O (stereo unspecified) | > 200 | > 200 | > 200
CN1c2ccc(NC(=O)C3CC3)cc2C(=O)N2CCc3c([nH]c4ccccc34)C21 (stereo unspecified) | > 200 | > 200 | 187
CN1c2ccccc2C(=O)N2CCc3c([nH]c4ccc(I)cc34)C21 (stereo unspecified) | 0.26 | 11.4 | 0.78
COc1ccc2[nH]c3c(c2c1)CCN1C(=O)c2cc(F)ccc2N(C)C31 (stereo unspecified) | < 0.003 | 200 | 0.78
Cc1cccc2c1C(=O)N1CCc3c([nH]c4ccccc34)C1N2C (stereo unspecified) | 20.2 | 14.3 | 13.1
CN1c2ccccc2C(=O)N2CCc3c([nH]c4ccc(Br)cc34)C21 (stereo unspecified) | 37.6 | > 200 | > 200
COc1ccc2[nH]c3c(c2c1)CCN1C(=S)c2ccccc2N(C)C31 (stereo unspecified) | 3.69 | 106 | 21.4
COc1ccc2[nH]c3c(c2c1)CCN1C(=O)c2cc([N+](=O)[O-])ccc2N(C)C31 (stereo unspecified) | > 200 | > 200 | 0.15
CN1c2ccccc2C(=O)N2CCc3c([nH]c4c([N+](=O)[O-])cc([N+](=O)[O-])cc34)C21 (stereo unspecified) | 0.16 | > 200 | > 200
CN1c2ccccc2C(=S)N2CCc3c(n(C(=O)c4ccc(Cl)cc4)c4ccccc34)C21 (stereo unspecified) | > 200 | > 200 | > 200
O=C1c2cc(F)ccc2NC2c3[nH]c4ccccc4c3CCN12 (stereo unspecified) | > 200 | > 200 | > 200
COc1ccc2[nH]c3c(c2c1)CCN1C(=O)c2c(OC)cccc2N(C)C31 (stereo unspecified) | 21 | 98 | 42
CN1c2cc(Cl)ccc2C(=O)N2CCc3c([nH]c4ccccc34)C21 (stereo unspecified) | > 200 | > 200 | > 200
